Source: PubChem (several laboratories)
TPT1 inh = blocks Candida albicans tRNA 2'-phosphotransferase; recombinant caTPT1, FP RNA substrate dephosphorylation; inhibition, % at 5 µM; 300,000 compounds, 0.81% hits;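 active means inhibition above the mean of all tested compounds plus 3 SD, set per screening campaign, cut at about 24% in these data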;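 further: plate controls were DMSO alone for no effect and ferristatin control at 100 nM for full effect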
SENP1 FRET inh = blocks the human SENP1 SUMO protease catalytic domain; Q9P0U3; recombinant SENP1 catalytic domain, CyPet-SUMO1-YPet FRET cleavage; inhibition, % at 10 µM; 360,000 compounds, 0.21% hits; AID 624204;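 active means inhibition at least 30% at 10 µM, raw YFP signal under a set limit, fluorescence ratio 0.5 to 1.5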;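 further: 0% = enzyme with DMSO and 100% = no enzyme wells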
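Controls: no-enzyme wells low, DMSO-plus-enzyme wells high control. Test system: human recombinant His6-tagged SENP1 catalytic domain enzyme. Reagent: SFCypet-SUMO1-SFYpet FRET protein substrate, 25 nM final. Doses: one dose per compound, 10 µM, 0.5% DMSO. Detection: FRET, CFP and YFP emission. Timing: 50 min reaction at room temperature.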
UBC9 SUMO inh = inhibitors of human SUMOylation (UBC9); P63279; HTRF SUMOylation assay, SAE1/SAE2 + UBC9, in vitro; inhibition, % at 35 µM; 290,000 compounds, 0.36% hits; AID 2006; in the data active means inhibition above about 50%, passing the limit was not always enough
Target sequence (P63279 whole entry, looked up): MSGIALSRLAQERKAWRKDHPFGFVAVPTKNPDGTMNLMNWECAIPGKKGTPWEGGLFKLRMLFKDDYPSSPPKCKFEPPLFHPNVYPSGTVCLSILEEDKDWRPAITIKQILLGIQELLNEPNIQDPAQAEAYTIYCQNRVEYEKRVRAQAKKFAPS
HNF4A DNA FP = change in binding of human HNF4 alpha to DNA. HNF4a-FITC DNA binding, fluorescence polarization, 1 h. activity change, % at 10 µM. 360,000 compounds, 0.3% hits. AID 1224865; in the data active means activity change above about 30%, passing the limit was not always enough
Rpn11 block = inhibitors of human proteasome Rpn11 | 360,000 compounds, 0.59% hits | human 26S proteasome, Ub4-pepOG fluorescence polarization; 20S core pre-blocked with epoxomicin | calls only at 20 µM | O00487;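 active means inhibition at 20 µM, scaled to each plate's controls, above about 33%, limit read from the data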
Target sequence (O00487 whole entry, looked up): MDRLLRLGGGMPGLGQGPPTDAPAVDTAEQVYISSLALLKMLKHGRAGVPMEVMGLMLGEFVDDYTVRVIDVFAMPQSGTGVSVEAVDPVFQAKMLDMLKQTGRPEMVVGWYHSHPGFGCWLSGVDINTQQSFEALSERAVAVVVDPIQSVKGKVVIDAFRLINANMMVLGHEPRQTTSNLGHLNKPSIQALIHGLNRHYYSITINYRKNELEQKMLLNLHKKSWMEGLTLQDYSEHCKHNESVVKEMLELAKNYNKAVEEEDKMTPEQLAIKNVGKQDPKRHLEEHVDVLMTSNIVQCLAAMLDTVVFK
CSN deneddyl inh = blocks human CSN-mediated cullin deneddylation; Purified CSN, SCF-Nedd8-OG deneddylation, fluorescence polarization; 360,000 compounds, 0.38% hits; inhibition, % at 12.5 µM; Q92905;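 active means pattern-corrected inhibition above about 35%, with an unprinted fluorescence ratio check between 0.5 and 1.5, limit read from the data, passing the limit was not always enough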;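 further: 0% = enzyme with substrate and 100% = substrate without enzyme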
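Assay system: Purified human Csn5 enzyme expressed in HEK293T cells | Amount: Enzyme 0.24 nM | Measured by: Fluorescence polarization readout | Medium: Tris/NaCl/DTT buffer, pH 7.5 | Compound dosing: One concentration, 12.5 µM, 0.25% DMSO | Times: 90 min incubation of compound, enzyme and substrate at room temperature | Control set: no-enzyme wells high, enzyme-with-substrate wells low | Read-out: % inhibition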
caTPT1 confirm = TPT1 (C. albicans) inhibition, confirmation; inhibition, % at 5 µM; AID 2149; 2,400 compounds, 74% hits; recombinant caTPT1, fluorescence polarization, RNase T1 coupled; shares compounds with TPT1 inh;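 active means inhibition above the primary screen limit, the mean inhibition of all tested compounds plus 3 SD, cut at about 25% in these data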
RNase T1 counter = blocks Aspergillus oryzae RNase T1, a TPT1 counter-screen; 2,400 compounds, 83% hits; AID 2153; shares compounds with TPT1 inh; RNase T1 cleavage, fluorescence polarization, 1536-well; inhibition, % at 5 µM;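 active means inhibition above the solvent-only control well mean plus 3 SD, limit set per screening run, cut at about 23% in these data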;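 further: plate controls were DMSO wells with enzyme for no effect and wells without RNase T1 for full effect; inhibitors block cleavage so intact labeled substrate keeps polarization high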
Active calls of the source: *; ! = repeats disagree. Hits are enriched below; roughly 1.8% of the tested compounds scored in any of these assays.

What do the screens show for `CN1CCc2c(sc3nc(SCC(N)=O)n(-c4ccc(Cl)cc4)c(=O)c23)C1`?
TPT1 inh: 86*; SENP1 FRET inh: -26; UBC9 SUMO inh: 16; HNF4A DNA FP: 43*; Rpn11 block: active; CSN deneddyl inh: 21; caTPT1 confirm: 64*; RNase T1 counter: 78*

What do the screens show for `CN1C(=O)N(C)C(NC(=O)Nc2ccccc2)C1NC(=O)Nc1ccccc1` (stereo not given)?
TPT1 inh: 3; SENP1 FRET inh: 0; UBC9 SUMO inh: 8; HNF4A DNA FP: 0; Rpn11 block: inactive; CSN deneddyl inh: -3

How did FC(F)(F)c1ccc(-c2n[nH]c(=S)o2)nc1 do in these assays?
TPT1 inh: 5; SENP1 FRET inh: -1; UBC9 SUMO inh: 0; HNF4A DNA FP: 2; Rpn11 block: inactive; CSN deneddyl inh: 1

What do the screens show for `Cc1ccc2c(c1)[C@H]1[C@H](CO2)[C@H](c2ccccc2)[C@]2(C)C(=O)N(Cc3ccccc3)CC(=O)N12`?
SENP1 FRET inh: 1; HNF4A DNA FP: 3; Rpn11 block: inactive; CSN deneddyl inh: 4

How did CC(C)c1ccc(Nc2ncc3c(n2)CCN(C(=O)NC2CCCCC2)C3)cc1 do in these assays?
SENP1 FRET inh: 0; HNF4A DNA FP: 4; Rpn11 block: inactive; CSN deneddyl inh: 6

How did Cc1cc(/C=C2\SC(=S)NC2=O)c(C)n1C1CC1 do in these assays?
TPT1 inh: 74*; SENP1 FRET inh: -33; UBC9 SUMO inh: -12; HNF4A DNA FP: 56*; CSN deneddyl inh: 31; caTPT1 confirm: 107*; RNase T1 counter: 117*

What do the screens show for `CCN1/C(=C\C=C(C(C)=O)C(C)=O)Sc2ccccc21`?
TPT1 inh: 196*; SENP1 FRET inh: -25; UBC9 SUMO inh: -5; HNF4A DNA FP: 192; CSN deneddyl inh: 130; caTPT1 confirm: 167*; RNase T1 counter: 157*

Results for C[C@H]1[C@H](NC(=O)C(=NOC(C)(C)C(=O)O)c2csc(N)n2)C(=O)N1S(=O)(=O)O ?
TPT1 inh: -3; SENP1 FRET inh: 3; Rpn11 block: inactive; CSN deneddyl inh: 1

What do the screens show for `FC(F)(F)c1cc(CCN2C(=S)NC[C@@H]2CC2CCCCC2)cc(C(F)(F)F)c1`?
TPT1 inh: 0; SENP1 FRET inh: 1; UBC9 SUMO inh: -1; HNF4A DNA FP: 1; Rpn11 block: inactive; CSN deneddyl inh: 2

How did CCn1c2ccccc2c2c3ncc4cccn4c3ccc21 do in these assays?
TPT1 inh: 33*; SENP1 FRET inh: -24; UBC9 SUMO inh: 56; HNF4A DNA FP: 24; CSN deneddyl inh: 28; caTPT1 confirm: 15; RNase T1 counter: 22*

How did C=Cc1ccc(N=Cc2c(O)ccc3ccccc23)cc1 do in these assays?
TPT1 inh: 40*; SENP1 FRET inh: -35; UBC9 SUMO inh: 16; HNF4A DNA FP: 80; CSN deneddyl inh: 39*; caTPT1 confirm: 129*; RNase T1 counter: 133*

Results for COc1ccc(OC)c(/C=C2\SC(=S)N(Cc3cccnc3)C2=O)c1 ?
TPT1 inh: 65*; SENP1 FRET inh: -23; UBC9 SUMO inh: 1; HNF4A DNA FP: 71; Rpn11 block: inactive; CSN deneddyl inh: 51; caTPT1 confirm: 68*; RNase T1 counter: 77*

Results for C#CCn1c(=NC(=O)CN2C(=O)CCC2=O)sc2cccc(OC)c21 ?
TPT1 inh: 0; SENP1 FRET inh: 1; UBC9 SUMO inh: 15; HNF4A DNA FP: 2; Rpn11 block: inactive; CSN deneddyl inh: 1

Results for CC1CC(=O)Nc2ccccc2N1S(=O)(=O)c1ccccc1 (stereo not given) ?
TPT1 inh: 2; SENP1 FRET inh: 1; UBC9 SUMO inh: 8; HNF4A DNA FP: -1; Rpn11 block: inactive; CSN deneddyl inh: -1
